The list is not random: actives were taken first. Their share in the collection is about 3.4%.
m5-HT2A agonist: mouse HTR2A agonism via beta-arrestin recruitment. P35363. CHO-K1 mHTR2A beta-arrestin complementation, luminescence; percent of 30 µM serotonin response. activation, % at 7.6 µM. 360,000 compounds, 0.66% hits. AID 624169;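 active = activation above a run cutoff, the mean activation of all tested compounds plus 3 SD, cut at about 14% in these data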
MC4R antagonist: blocks human MC4R cAMP signaling; P32245; MC4R-expressing cells, MTII-stimulated cAMP, LANCE TR-FRET; inhibition, % at 6.5 µM; 360,000 compounds, 0.48% hits; AID 540295;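 active = inhibition above its plate's cutoff, the mean of tested wells on that plate plus 3 SD, cut at about 29% in these data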
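System: U2OS-MC4R stable cell line; Technique: Eu-cAMP/anti-cAMP TR-FRET, emission 671 nm; Repeats: single well per compound; Also added: Melanotan II; Dosing: one concentration, 6.5 µM nominal; Schedule: 30-min compound, 1-h challenge, 1-h detection, room temperature.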
MIN6 prolif: inducers of beta-cell replication in MIN6 cells; 330,000 compounds, 0.29% hits; proliferation, % at 10 µM; MIN6 cells proliferation, ATPlite luminescence, 48 h; cells starved in 0.2% serum; 100% = growth in 10% serum;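 active = compounds whose signal lies at least 3.5 SD above the mean of all wells on their plate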
ANO1 activ: mouse TMEM16A channel activation, primary screen. HEK293 TMEM16A/YFP-H148Q/I152L, iodide quench fluorescence; stronger effect = lower value. B-score at 10 µM. 340,000 compounds, 0.3% hits. AID 623877;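 active = fluorescence-ratio B-score plate-corrected deviation score at least 3 library SD below zero, with starting fluorescence score within 5 deviations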;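 also: channel opened by trigger with iodide after compound preincubation; score built on the fluorescence ratio of max minus min over baseline; more negative score means more quench and so TMEM16A activation or potentiation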
Target sequence (Q8BHY3 whole entry, looked up): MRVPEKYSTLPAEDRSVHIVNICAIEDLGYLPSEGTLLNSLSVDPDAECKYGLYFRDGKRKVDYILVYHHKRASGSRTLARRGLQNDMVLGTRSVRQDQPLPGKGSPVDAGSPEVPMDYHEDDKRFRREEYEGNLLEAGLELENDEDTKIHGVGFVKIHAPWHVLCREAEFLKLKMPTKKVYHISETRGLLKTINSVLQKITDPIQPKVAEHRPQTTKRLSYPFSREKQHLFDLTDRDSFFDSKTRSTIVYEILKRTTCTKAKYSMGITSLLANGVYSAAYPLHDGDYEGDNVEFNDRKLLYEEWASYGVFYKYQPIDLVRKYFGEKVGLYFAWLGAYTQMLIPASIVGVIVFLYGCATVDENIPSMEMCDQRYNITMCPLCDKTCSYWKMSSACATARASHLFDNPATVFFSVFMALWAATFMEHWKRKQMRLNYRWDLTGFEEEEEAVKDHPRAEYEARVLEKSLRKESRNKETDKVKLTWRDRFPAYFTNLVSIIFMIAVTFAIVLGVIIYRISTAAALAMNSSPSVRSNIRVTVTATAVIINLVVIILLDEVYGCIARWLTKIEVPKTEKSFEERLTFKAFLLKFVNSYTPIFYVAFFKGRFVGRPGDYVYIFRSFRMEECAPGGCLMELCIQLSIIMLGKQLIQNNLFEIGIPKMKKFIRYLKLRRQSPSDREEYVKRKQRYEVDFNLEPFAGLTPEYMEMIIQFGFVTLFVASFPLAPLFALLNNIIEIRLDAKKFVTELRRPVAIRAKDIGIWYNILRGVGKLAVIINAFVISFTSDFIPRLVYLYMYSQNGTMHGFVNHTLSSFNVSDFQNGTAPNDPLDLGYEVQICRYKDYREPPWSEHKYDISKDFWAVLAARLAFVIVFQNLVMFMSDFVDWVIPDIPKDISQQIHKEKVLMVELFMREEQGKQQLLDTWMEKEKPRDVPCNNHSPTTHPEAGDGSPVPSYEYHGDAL
TMEM16A inh: mouse TMEM16A channel inhibition, primary screen; Q8BHY3; HEK293 TMEM16A/YFP iodide influx fluorescence, ionomycin; AID 588511; 310,000 compounds, 1.2% hits; normalized B-score (activity score, 25-100; higher = stronger inhibition) at 10 µM;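 active = ratio plate-corrected score three or more library SD toward inhibition, starting fluorescence score within five deviations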;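 also: score derived from kinetic fluorescence span divided by baseline fluorescence per well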
MC4R barr agon: human MC4R agonism via beta-arrestin; 360,000 compounds, 0.98% hits; activation, % at 8.9 µM; U2OS MC4R beta-arrestin complementation, luminescence; percent of melanotan II response, DMSO zero;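 active = activation above a per-plate cutoff, the mean activation of sample wells on that plate plus 3 SD, cut at about 8% in these data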
TMEM16A reconf: TMEM16A (mouse) chloride channel inhibition, re-confirmation | 2,300 compounds, 39% hits | AID 652189 | inhibition, % at 10 µM | shares compounds with TMEM16A inh | HEK293 TMEM16A/YFP-H148Q, iodide quench fluorescence; ionomycin added to raise cell calcium;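 active = mean duplicate percent inhibition, scaled so buffer wells are 0 and the reference blocker 100, over three buffer SD above buffer mean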
TMEM16A Ca cntr: counter-screen for TMEM16A inhibitors: effect on calcium mobilization. shares compounds with TMEM16A inh. TMEM16A/YFP HEK293, Fluo4 calcium mobilization. calcium response (% of ionomycin), % at 10 µM. 2,300 compounds, 2% hits;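 active = duplicate-averaged calcium signal over 20% of the ionomycin maximum, relative to buffer baseline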;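 also: each well's signal is peak minus trough fluorescence divided by its pre-addition baseline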
YFP-HEK293 quench: counter-screen for TMEM16A inhibitors: effect in parental YFP-HEK293 cells | 2,300 tested, under 10 active | iodide YFP quench, ionomycin | shares compounds with TMEM16A inh | YFP ratio F(max-min)/F0 at 10 µM;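 active = yellow fluorescent protein signal ratio exceeding the buffer control mean by over 5 SD of those controls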;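 also: ratio is mean of duplicate wells from kinetic YFP trace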
ClC-1 inh: rat ClC-1 inhibition, TMEM16A specificity screen; shares compounds with TMEM16A inh; CHO ClC-1-YFP, iodide influx fluorescence quench; iodide control reads 0, buffer control 100; ratio percent, % at 10 µM; 2,300 tested, under 10 active;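 active = duplicate-mean ratio percent above the mean of iodide-only control wells, which defines zero, plus 5 of their SD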;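 also: higher percent means stronger block of ClC-1 iodide influx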
Each line names hits and unclear results; the compound was inactive in the other large screens (follow-up assays come after a bar, where shown).

Cc1ccc(S(=O)(=O)Cn2nnnc2C(c2ccccc2)N2CCN(c3ncccn3)CC2)cc1 (centres undefined)	TMEM16A inh 25 | TMEM16A reconf inactive | TMEM16A Ca cntr inactive | YFP-HEK293 quench inactive | ClC-1 inh inactive
COc1ccc(CCN(C)C(=O)Cc2ccc(-c3ccccc3)cc2)cc1OC	TMEM16A inh 25 | TMEM16A reconf inactive | TMEM16A Ca cntr inactive | YFP-HEK293 quench inactive | ClC-1 inh inactive
Cn1c2ccccc2c2nnc(SCC(=O)Nc3cccc(O)c3)nc21	none
N#Cc1c(C(F)(F)F)cc(-c2cccc(Cl)c2)[nH]c1=O	TMEM16A inh 25 | TMEM16A reconf 28% | TMEM16A Ca cntr inactive | YFP-HEK293 quench inactive | ClC-1 inh inactive
Cc1ccc(O)c(Sc2cc(C)ccc2O)c1	TMEM16A inh 25 | TMEM16A reconf 38.0% | TMEM16A Ca cntr inactive | YFP-HEK293 quench inactive | ClC-1 inh inactive
CC(Oc1ccccc1)C(=O)Nc1nnc(S(=O)(=O)Nc2ccccc2)s1 (centres undefined)	TMEM16A inh 100 | TMEM16A reconf inactive | TMEM16A Ca cntr inactive | YFP-HEK293 quench inactive | ClC-1 inh inactive
O=C(NC(=O)c1ccccc1)Nc1ccc(Cl)cn1	none
COc1cc(C(=O)NCCOc2ccccc2)c(Br)c(OC)c1OC	TMEM16A inh 25 | TMEM16A reconf inactive | TMEM16A Ca cntr inactive | YFP-HEK293 quench inactive | ClC-1 inh inactive
Cc1cn(CC(=O)N(C)Cc2ccco2)c(=O)[nH]c1=O	none (no result: MIN6 prolif, ANO1 activ, TMEM16A inh)
COc1ccc(S(=O)(=O)N2CCN(c3ccc(C)cc3C)CC2)cc1OC	TMEM16A inh 25 | TMEM16A reconf 25.5% | TMEM16A Ca cntr inactive | YFP-HEK293 quench inactive | ClC-1 inh inactive
CCN(CC)S(=O)(=O)c1ccc(C)c(NC(=O)CNc2cccc(S(=O)(=O)N3CCCC3)c2)c1	none
COc1cccc(-c2cc(C(=O)Nc3cc(C)on3)no2)c1	MC4R barr agon 8.5 | TMEM16A reconf inactive | TMEM16A Ca cntr inactive | YFP-HEK293 quench inactive | ClC-1 inh inactive
O=c1c(Cc2ccccc2)c(O)c2cccc3c4c(n1c23)CCCC4	TMEM16A inh 25 | TMEM16A reconf 41% | TMEM16A Ca cntr inactive | YFP-HEK293 quench inactive | ClC-1 inh inactive
O=C(CC(C(=O)O)c1ccc(Cl)cc1)c1ccc(Br)cc1 (centres undefined)	none
CC1(C(=O)NCc2cccc3ccccc23)CCN1C(=O)Cc1ccc(-c2ccccc2)cc1 (centres undefined)	none (no result: MIN6 prolif, ANO1 activ, TMEM16A inh)
Cc1cccc(C)c1OCc1cc(C(=O)N(Cc2c(C)nn(C)c2C)C2CC2)no1	TMEM16A inh 25 | TMEM16A reconf 22% | TMEM16A Ca cntr inactive | YFP-HEK293 quench inactive | ClC-1 inh inactive
Nc1ncnc2c1ncn2[C@@H]1O[C@H](CO)C[C@H]1O	TMEM16A inh 100 | TMEM16A reconf inactive | TMEM16A Ca cntr inactive | YFP-HEK293 quench inactive | ClC-1 inh inactive
CCCCCCCCC(=O)Nc1cc(C)ccc1OC	TMEM16A inh 100 | TMEM16A reconf inactive | TMEM16A Ca cntr inactive | YFP-HEK293 quench inactive | ClC-1 inh inactive
CCCN1C(C)C(C(=O)OCC)=CN(Cc2cccc(I)c2)S1(=O)=O (centres undefined)	none (no result: MIN6 prolif, TMEM16A inh)
CC(C)(Oc1ccc(Cl)cc1)C(=O)NCCN1C(=O)S/C(=C/c2cccnc2)C1=O	none
O=C(Nc1cccc(C(F)(F)F)c1)c1cc[n+]([O-])cc1	TMEM16A inh 100 | TMEM16A reconf inactive | TMEM16A Ca cntr inactive | YFP-HEK293 quench inactive | ClC-1 inh inactive
CCOC(=O)c1c(NC(=O)c2ccccc2C)sc2c1CC(C)(C)OC2	none
O=C(Cc1ccccc1)Nc1ncccn1	none
COc1ccc(Nc2c(-c3ccc(F)cc3)nc3nc(C)cc(C)n23)cc1	none (no result: MC4R antagonist, MIN6 prolif, ANO1 activ, TMEM16A inh, MC4R barr agon)

Bioassay records from PubChem BioAssay.
